# Legend:
# SK-BR-3 [1] = test: Cytotoxicity against human SKBR3 cells assessed as cell viability at 6.25 uM after 72 hrs by MTS assay; assay type: functional; conditions: SK-BR-3, 72 h, read-out: Activity
# Outline: (§1)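 SKBR3 breast cancer cells were exposed to compound for 72 h. Viability was measured by MTS and reported as % viability at each of five concentrations: 6.25, 12.5, 25, 50 and 100. A viability-versus-concentration plot was also made.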
# SK-BR-3 [2] = test: Cytotoxicity against human SKBR3 cells assessed as cell viability at 50 uM after 72 hrs by MTS assay; assay type: functional; conditions: SK-BR-3, 72 h, read-out: Activity; outline: as §1
# SK-BR-3 [3] = test: Cytotoxicity against human SKBR3 cells assessed as cell viability at 25 uM after 72 hrs by MTS assay; assay type: functional; conditions: SK-BR-3, 72 h, read-out: Activity; outline: as §1
# SK-BR-3 [4] = test: Cytotoxicity against human SKBR3 cells assessed as cell viability at 12.5 uM after 72 hrs by MTS assay; assay type: functional; conditions: SK-BR-3, 72 h, read-out: Activity; outline: as §1
# SK-BR-3 [5] = test: Cytotoxicity against human SKBR3 cells assessed as cell viability at 100 uM after 72 hrs by MTS assay; assay type: functional; conditions: SK-BR-3, 72 h, read-out: Activity; outline: as §1
# SK-BR-3 [6] = test: Cytotoxicity against human SKBR3 cells after 72 hrs by MTS assay; assay type: functional, cell-based; conditions: SK-BR-3, 72 h; outline: as §1
Structure (SMILES),viability at 6.25 µM (SK-BR-3 [1]),viability at 50 µM (SK-BR-3 [2]),viability at 25 µM (SK-BR-3 [3]),viability at 12.5 µM (SK-BR-3 [4]),viability at 100 µM (SK-BR-3 [5]),IC50 (SK-BR-3 [6])
CN1[C@H](COCc2ccc(-c3ccccc3)cc2)COCS1(=O)=O,89%,61%,60%,66%,52%,–
CCCCCCCC/C=C\CCCCCCCCOC[C@@H]1COCS(=O)(=O)N1C,72%,65%,65%,71%,65%,–
CN1[C@H](COCc2ccccc2)COCS1(=O)=O,85%,83%,88%,81%,82%,–
CCCCCCCC/C=C\CCCCCCCCOC[C@H]1COCS(=O)(=O)N1Cc1ccccc1,71%,82%,81%,81%,96%,–
COc1cccc(COC[C@@H]2COCS(=O)(=O)N2Cc2ccccc2)c1,100%,96%,100%,100%,89%,–
O=S1(=O)COC[C@H](COCc2ccccc2)N1Cc1ccccc1,81%,87%,82%,80%,96%,–
CCCCCCCC/C=C\CCCCCCCCOC[C@@H]1COCS(=O)(=O)N1Cc1ccccc1,100%,100%,99%,100%,100%,–
O=S1(=O)COC[C@H](COCc2ccc(-c3ccc(CBr)cc3)cc2)N1,99%,18%,26%,81%,20%,10 µM
O=S1(=O)COC[C@H](COCc2ccccc2)N1,100%,51%,78%,94%,22%,–
O=S1(=O)COC[C@@H](COCc2ccc(F)cc2)N1Cc1ccccc1,93%,99%,88%,86%,96%,–
O=S1(=O)COC[C@@H](COCc2ccc(-c3ccc(CBr)cc3)cc2)N1,66%,10%,10%,34%,10%,10 µM
O=C(OC[C@@H]1COCS(=O)(=O)N1Cc1ccccc1)c1ccccc1,81%,89%,88%,98%,100%,–
O=S1(=O)COC[C@@H](COCc2ccccc2)N1,100%,80%,100%,100%,16%,–
O=S1(=O)COC[C@@H](COCc2ccc(-c3ccccc3)cc2)N1,75%,44%,75%,75%,46%,–
O=S1(=O)COC[C@@H](COCc2ccccc2)N1Cc1ccccc1,89%,83%,88%,82%,82%,–
CN1[C@H](COCc2ccc3ccccc3c2)COCS1(=O)=O,81%,74%,73%,82%,74%,–

# — ChEMBL document CHEMBL1221316, “Synthesis of new oxathiazinane dioxides and their in vitro cancer cell growth inhibitory activity” (Bioorg Med Chem Lett, 2010)
